# Results reported in ChEMBL document CHEMBL1124259, “C-nor-9,11-secoestranes as modified estrogens and fertility regulation” (1988).
# Columns and labels:
# Type in all cases: functional
# Rattus norvegicus [1] = test: Antiimplantation activity as minimum effective dose after oral administration.; settings: read-out: MED
# Method in brief: (§1)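 Colony-bred adult female rats (150–170 g) were dosed orally with the compound as a gum acacia suspension on days 1–7 postcoitum, five to seven animals per group. Implants were counted by laparotomy on day 10 of pregnancy. The value is the minimum dose at which implants were totally absent from both uterine horns.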
# Rattus norvegicus [2] = test: Antiimplantation activity as minimum effective dose after subcutaneous administration.; settings: sc, read-out: MED
# Method in brief: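 Compound was given subcutaneously in 0.5 mL propylene glycol–saline (1:1, v/v) to colony-bred adult female rats (150–170 g) on days 1–7 postcoitum, five to seven animals per group. Laparotomy on day 10 of pregnancy counted implants. The minimum dose giving total absence of implants in both uterine horns was recorded.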
# Rattus norvegicus [3] = test: Antiimplantation activity as minimum effective dose after peroral administration.; settings: po, read-out: MED; method in brief: as §1
# Rattus norvegicus [4] = test: Antiimplantation activity was measured as minimum effective dose after oral administration.; settings: read-out: MED; method in brief: as §1
# Rattus norvegicus [5] = test: Antiimplantation activity as minimum effective dose after oral administration; settings: read-out: MED; method in brief: as §1
Compound,minimal effective dose (Rattus norvegicus [2]) [mg/kg],minimal effective dose (Rattus norvegicus [3]) [mg/kg],other results
C#C[C@]1(O)CCC(C2CCc3cc(O)ccc3C2)C1(C)C (stereo not given in full),0.025,–,minimal effective dose (Rattus norvegicus [1]): 0.75 mg/kg
COc1ccc2c(c1)CCC(C1CCC(O)C1(C)C)C2 (stereo not given),1.5,10.5,–
CC1(C)C(O)CCC1C1CCc2cc(O)ccc2C1 (stereo not given),0.01,10,–
C#C[C@]1(O)CCC(C2CCc3cc(OC)ccc3C2)C1(C)C (stereo not given in full),0.025,–,minimal effective dose (Rattus norvegicus [4]): 1 mg/kg
C[C@]12CC[C@@H]3c4ccc(O)cc4CC[C@H]3[C@@H]1CC[C@@H]2O [ESTRADIOL],0.015,–,–
C#C[C@]1(O)CC[C@H]2[C@@H]3CCc4cc(O)ccc4[C@H]3CC[C@@]21C [ETHINYL ESTRADIOL],–,–,minimal effective dose (Rattus norvegicus [5]): 0.15 mg/kg
